Screens deposited in PubChem BioAssay by Johns Hopkins Ion Channel Center.
A selection: hits, their analogues and other compounds. The true share with any hit is near 2.3%.
TRPC6 inhibitor: blocks the mouse TRPC6 cation channel. HEK293-TRPC6, membrane potential dye, ACh-evoked depolarization; active compounds read low. B-score at 10 µM. actives 1.1% (n = 310,000). AID 2553;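 active means B-score under library mean minus 3 SD, initial fluorescence not abnormally high, positive integrated signal ratio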;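 further: B-score derived from integrated fluorescence ratio over the kinetic read; more negative B-score means stronger inhibition of depolarization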
Target sequence (Q61143 whole entry, looked up): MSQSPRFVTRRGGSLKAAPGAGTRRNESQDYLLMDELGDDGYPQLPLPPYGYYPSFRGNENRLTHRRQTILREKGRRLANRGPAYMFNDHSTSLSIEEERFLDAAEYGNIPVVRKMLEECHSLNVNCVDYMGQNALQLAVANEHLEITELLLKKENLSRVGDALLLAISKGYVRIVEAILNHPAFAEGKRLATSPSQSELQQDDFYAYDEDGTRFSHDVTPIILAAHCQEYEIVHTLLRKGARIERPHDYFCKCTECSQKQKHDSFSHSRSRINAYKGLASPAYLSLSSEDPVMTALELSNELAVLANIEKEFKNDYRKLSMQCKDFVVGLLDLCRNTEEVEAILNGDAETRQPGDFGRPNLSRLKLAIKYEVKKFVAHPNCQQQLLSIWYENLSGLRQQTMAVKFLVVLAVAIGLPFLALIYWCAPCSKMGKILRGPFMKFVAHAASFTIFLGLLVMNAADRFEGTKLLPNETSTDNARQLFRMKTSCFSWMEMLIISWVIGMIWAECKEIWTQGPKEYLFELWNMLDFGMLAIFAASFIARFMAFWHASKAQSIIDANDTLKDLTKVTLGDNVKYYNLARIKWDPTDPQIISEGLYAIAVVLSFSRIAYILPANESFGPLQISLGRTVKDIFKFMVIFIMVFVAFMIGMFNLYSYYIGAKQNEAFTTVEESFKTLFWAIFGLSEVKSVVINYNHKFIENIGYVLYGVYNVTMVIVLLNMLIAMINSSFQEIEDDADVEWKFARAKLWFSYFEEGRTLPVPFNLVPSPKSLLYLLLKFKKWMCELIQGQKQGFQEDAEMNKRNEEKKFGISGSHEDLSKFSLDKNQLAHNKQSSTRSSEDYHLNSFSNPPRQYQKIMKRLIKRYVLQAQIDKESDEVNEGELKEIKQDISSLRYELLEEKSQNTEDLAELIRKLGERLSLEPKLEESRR
TRPC6 act: mouse TRPC6 channel activation; Q61143; HEK293-TRPC6 membrane potential dye fluorescence; active compounds read high; B-score at 10 µM; actives 0.13% (n = 310,000); AID 2550;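 active means B-score of the integrated fluorescence ratio above library mean plus 3 SD, and starting fluorescence ratio within library mean plus 5 SD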;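 further: higher score means more depolarization so channel activation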
TRPC4 act: TRPC4 (mouse) channel activation | HEK293 TRPC4beta/mu-opioid, Fluo4 calcium fluorescence; active compounds read high | actives 0.49% (n = 310,000) | B-score at 10 µM;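 active means B-score above 5 SD of library B-scores, and initial fluorescence ratio not above library mean plus 5 SD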;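 further: positive B-score marks a calcium rise read as TRPC4 activation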
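Material: TRPC4beta and mu-opioid receptor HEK293 stable cells | Incubation: 45 min room-temperature Fluo4 loading, 110 s read | Detection: Kinetic Fluo4 calcium fluorescence | Measure: Integrated baseline-normalised fluorescence ratio, converted to per-well B score | Benchmarks: Low control buffer alone, high control maximal DAMGO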
TRPC4 potent: TRPC4 (mouse) allosteric potentiation; actives 0.42% (n = 310,000); B-score at 10 µM; AID 2227; Q9QUQ5; HEK293 TRPC4beta/mu-opioid, DAMGO EC20, Fluo-4 Ca2+ flux; active compounds read high;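 active means B-score of calcium response area above 5 SD of library B-scores, with initial fluorescence ratio within 5 SD of library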;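 further: B-score of integrated fluorescence ratio over time as area under calcium response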
TRPC4 inh: inhibitors of mouse TRPC4 channel | actives 0.39% (n = 300,000) | HEK293 TRPC4beta/mu-opioid, DAMGO-evoked Fluo4 calcium flux; active compounds read low | Q9QUQ5 | AID 2247 | B-score at 10 µM;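 active means B-score over 3 SD under the library average, no early fluorescence shift, positive overall ratio signal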
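Signal: kinetic Fluo4 fluorescence imaging of calcium influx. Material: stable TRPC4beta/mu-opioid receptor HEK293 cells. Probe or stimulus: DAMGO in two steps, submaximal then maximal.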
TRPC4 sel inh 2: mouse TRPC4 off-target activity of TRPC6 inhibitors, second screen. shares compounds with TRPC6 inhibitor. HEK293 TRPC4/MOR, membrane potential dye fluorescence; channel activated by saturating DAMGO dose. inhibition, % at 10 µM. actives 42% (n = 920);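 active means compounds whose fluorescence signal differed from control wells by over 3 SD, either direction, in both duplicate plates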
TRPC4 spec: mouse TRPC4 off-target activity of TRPC6 inhibitors; shares compounds with TRPC6 inhibitor; HEK293 TRPC4/mu-opioid, membrane potential fluorescence; activity change, negative = inhibition, % at 10 µM; actives 61% (n = 920); AID 2777;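 active means rise or fall in signal beyond 3 SD of buffer-only wells in both replicate plates, either sign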;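 further: integrated kinetic ratio of fluorescence range over baseline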
HEK293 MPD ctr 2-1: second counter-screen for TRPC6 inhibitors: parental HEK293 cells; actives 31% (n = 920); shares compounds with TRPC6 inhibitor; parental HEK293 membrane potential dye fluorescence; maximal acetylcholine challenge after compound addition; signal change vs control, % at 10 µM;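 active means membrane potential signal moving either way by over 3 SD of the maximum-effect control, in both duplicate plates, meaning non-specific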
HEK293 MPD ctr-1: checks TRPC6 inhibitor effects in parental HEK293 cells. shares compounds with TRPC6 inhibitor. parental HEK293 membrane potential dye fluorescence. membrane potential signal change, % at 10 µM. actives 60% (n = 920). AID 2780;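 active means membrane potential signal shifting up or down by more than 3 SD of buffer-only wells, on both duplicate plates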
HEK293 MPD ctr-2: counter-screen for TRPC6 modulators: effect in parental HEK293 cells; AID 488924; actives 51% (n = 2,400); membrane potential dye fluorescence; membrane potential signal change, % at 10 µM; shares compounds with TRPC6 inhibitor;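 active means membrane potential signal moves up or down beyond 5 SD from buffer-only wells, on both duplicate plates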
HEK293 MPD ctr 2-2: parental HEK293 nonspecific activity of TRPC6 modulators, second screen; shares compounds with TRPC6 inhibitor; inhibition, % at 10 µM; membrane potential dye fluorescence; after compound, maximal acetylcholine stimulation; AID 488926; actives 14% (n = 2,400);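 active means membrane potential signal drops by more than 5 SD from the mean control signal, in both duplicate plates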;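 further: plate controls were acetylcholine ECmax control wells for no effect and buffer only wells for full effect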
TRPC4 ctr mod: selectivity of TRPC6 modulators against mouse TRPC4; shares compounds with TRPC6 inhibitor; HEK293 TRPC4/mu-opioid, membrane potential fluorescence; percent change from control (negative = decrease, positive = increase), % at 10 µM; actives 69% (n = 2,400);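 active means membrane potential signal moved up or down beyond 5 SD of buffer control wells, in both duplicate plates, actives on both sides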;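 further: plate controls were assay buffer wells for no effect and DAMGO maximal-effect wells for full effect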
TRPC4 ctr inh 2: second selectivity test of TRPC6 modulators against mouse TRPC4. actives 55% (n = 2,400). inhibition, % at 10 µM. shares compounds with TRPC6 inhibitor. HEK293 TRPC4/mu-opioid, membrane potential dye fluorescence; stimulated with maximal-effect DAMGO;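 active means drop in membrane potential signal beyond 5 SD of the control wells in both duplicate plates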;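 further: TRPC4 counter screen for TRPC6 hits run under conditions tuned for TRPC6 not TRPC4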
TRPC6 block conf: mouse TRPC6 inhibitor confirmation; HEK293-TRPC6, membrane potential dye, ACh-evoked depolarization; inhibition, % at 10 µM; AID 488960; actives 43% (n = 3,300); shares compounds with TRPC6 inhibitor;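 active means fluorescence ratio falls more than 5 SD below the full-stimulation control mean, in both duplicate runs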;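 further: integrated fluorescence ratio of peak minus minimum over baseline after agonist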
TRPC6 act confirm: confirmation of mouse TRPC6 activators; shares compounds with TRPC6 inhibitor; HEK293-TRPC6 membrane potential dye fluorescence, FDSS; activation, % at 10 µM; actives 11% (n = 2,800);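 active means ratio signal rise beyond 5 SD above unstimulated control wells' mean, seen in both duplicate runs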;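 further: plate controls were buffer EC0 wells for no effect and acetylcholine ECmax response for full effect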
Starred values were filed as active, the others as inactive.

What do the screens show for `O=C(CSc1nnc(Nc2ccccc2)s1)NN1C(=O)NC2(CCCCC2)C1=O`?
TRPC6 inhibitor: inactive; TRPC6 act: inactive; TRPC4 act: inactive; TRPC4 potent: inactive; TRPC4 inh: inactive

What do the screens show for `Cc1ccc(OCC(COCc2ccccc2)NC(C)C)cc1` (stereo not given)?
TRPC6 inhibitor: -9.3*; TRPC6 act: inactive; TRPC4 act: inactive; TRPC4 potent: inactive; TRPC4 inh: -6*; TRPC4 sel inh 2: 42%*; TRPC4 spec: 38%*; HEK293 MPD ctr 2-1: inactive; HEK293 MPD ctr-1: 14%*; TRPC6 block conf: 101%*

Results for CCOC(=O)c1cnc2ccc(C(=O)OC)cc2c1NCCc1ccc(OC)c(OC)c1 ?
TRPC6 inhibitor: inactive; TRPC6 act: inactive; TRPC4 act: inactive; TRPC4 potent: inactive; TRPC4 inh: inactive

What do the screens show for `CCOC(=O)c1cnc2ccc(OCC)cc2c1N1CCN(C)CC1`?
TRPC6 inhibitor: -5.5*; TRPC6 act: inactive; TRPC4 act: inactive; TRPC4 potent: inactive; TRPC4 inh: inactive; HEK293 MPD ctr-2: -110%*; HEK293 MPD ctr 2-2: inactive; TRPC4 ctr mod: -18%*; TRPC4 ctr inh 2: 43%*; TRPC6 block conf: inactive; TRPC6 act confirm: inactive

What do the screens show for `CN(C)CCNS(=O)(=O)c1ccc(N2CCN(c3ccc(F)cc3)CC2)c([N+](=O)[O-])c1`?
TRPC6 inhibitor: -7*; TRPC6 act: inactive; TRPC4 act: inactive; TRPC4 potent: inactive; TRPC4 inh: inactive; TRPC4 sel inh 2: 40%*; TRPC4 spec: -14%*; HEK293 MPD ctr 2-1: inactive; HEK293 MPD ctr-1: -278%*; TRPC6 block conf: 52%*; TRPC6 act confirm: inactive

What do the screens show for `COc1cc(C2NC(=O)NC(C)=C2C(C)=O)ccc1O` (stereo not given)?
TRPC6 inhibitor: inactive; TRPC6 act: inactive; TRPC4 act: inactive; TRPC4 potent: inactive; TRPC4 inh: inactive

How did CN(C)CCCN(C(=O)/C=C/c1cccs1)c1nc2c(F)cccc2s1 do in these assays?
TRPC6 inhibitor: -7.1*; TRPC6 act: inactive; TRPC4 act: inactive; TRPC4 potent: inactive; TRPC4 inh: inactive; TRPC4 sel inh 2: inactive; TRPC4 spec: inactive; HEK293 MPD ctr 2-1: inactive; HEK293 MPD ctr-1: inactive; TRPC6 block conf: inactive; TRPC6 act confirm: inactive

What do the screens show for `CN1CCN(c2ncccc2S(=O)(=O)N2CCCCC2)CC1`?
TRPC6 inhibitor: -7*; TRPC6 act: inactive; TRPC4 act: inactive; TRPC4 potent: inactive; TRPC4 inh: inactive; TRPC4 sel inh 2: inactive; TRPC4 spec: -0.1%*; HEK293 MPD ctr 2-1: -41%*; HEK293 MPD ctr-1: 0.9%*; TRPC6 block conf: 78%*; TRPC6 act confirm: inactive

How did N#CCNC1CC(=O)N(c2ccccc2)C1=O (stereo not given) do in these assays?
TRPC6 inhibitor: inactive; TRPC6 act: inactive; TRPC4 act: inactive; TRPC4 potent: inactive; TRPC4 inh: inactive

Results for Cc1cc(Cl)ccc1C(=O)C1CCCN(C(=O)c2cc(C(C)C)no2)C1 (stereo not given) ?
TRPC6 inhibitor: -6.2*; TRPC6 act: inactive; TRPC4 act: inactive; TRPC4 potent: inactive; TRPC4 inh: inactive; HEK293 MPD ctr-2: 98%*; HEK293 MPD ctr 2-2: inactive; TRPC4 ctr mod: 20%*; TRPC4 ctr inh 2: inactive; TRPC6 block conf: 48%*

How did CCN(CC)C(=O)N1CCn2c(nc3ccccc32)C1 do in these assays?
TRPC6 inhibitor: -5.5*; TRPC6 act: inactive; TRPC4 act: inactive; TRPC4 potent: inactive; TRPC4 inh: inactive; HEK293 MPD ctr-2: inactive; HEK293 MPD ctr 2-2: inactive; TRPC4 ctr mod: 12%*; TRPC4 ctr inh 2: inactive; TRPC6 block conf: inactive; TRPC6 act confirm: inactive

Results for c1ccc(-c2nc(N3CCNCC3)nc3ccccc23)cc1 ?
TRPC6 inhibitor: -8*; TRPC6 act: inactive; TRPC4 act: inactive; TRPC4 potent: 18*; TRPC4 inh: inactive; TRPC4 sel inh 2: 40%*; TRPC4 spec: inactive; HEK293 MPD ctr 2-1: inactive; HEK293 MPD ctr-1: 4.7%*; TRPC6 block conf: inactive; TRPC6 act confirm: inactive

How did CCOc1ccc(C(=S)N2CCCC2)c(OCC)c1 do in these assays?
TRPC6 inhibitor: inactive; TRPC6 act: inactive; TRPC4 act: inactive; TRPC4 potent: inactive; TRPC4 inh: inactive

How did COc1ccccc1CCC(=O)Nc1cccc(S(=O)(=O)N2CCCC2)c1 do in these assays?
TRPC6 inhibitor: inactive; TRPC6 act: inactive; TRPC4 act: inactive; TRPC4 potent: inactive; TRPC4 inh: inactive

What do the screens show for `CC1CN(C2=Nc3cccc4cccc2c34)CC(C)O1` (stereo not given)?
TRPC6 inhibitor: -7.3*; TRPC6 act: inactive; TRPC4 act: inactive; TRPC4 potent: inactive; TRPC4 inh: inactive; HEK293 MPD ctr-2: -152%*; HEK293 MPD ctr 2-2: inactive; TRPC4 ctr mod: -72%*; TRPC4 ctr inh 2: 46%*; TRPC6 block conf: 58%*; TRPC6 act confirm: inactive
